Reference: PubChem BioAssay AID624467 (The Scripps Research Institute Molecular Screening Center, 2012)
The campaign covered roughly 360,000 compounds. About 3,600 (1%) were called active.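 How the source made its calls: active means activation above the mean activation of all test compounds in the run plus 3 SD (cut at about 38% in these data); inactive means the rest.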 This excerpt belongs to a sample that is enriched for actives.

Each compound was assayed against Trace amine-associated receptor 1 (Homo sapiens) (UniProt Q96RJ0) (assay: human TAAR1 agonists, primary screen, Fluo-8 calcium fluorescence, CHO RD-HGA16 cells (AID 624467)). Conditions: CHO RD-HGA16 TAAR1, Fluo-8 calcium fluorescence; at 3 µM; active compounds read high; vehicle wells 0%, saturating PEA agonist 100%.
Sequence of Trace amine-associated receptor 1 (Homo sapiens) (Q96RJ0 whole entry, looked up): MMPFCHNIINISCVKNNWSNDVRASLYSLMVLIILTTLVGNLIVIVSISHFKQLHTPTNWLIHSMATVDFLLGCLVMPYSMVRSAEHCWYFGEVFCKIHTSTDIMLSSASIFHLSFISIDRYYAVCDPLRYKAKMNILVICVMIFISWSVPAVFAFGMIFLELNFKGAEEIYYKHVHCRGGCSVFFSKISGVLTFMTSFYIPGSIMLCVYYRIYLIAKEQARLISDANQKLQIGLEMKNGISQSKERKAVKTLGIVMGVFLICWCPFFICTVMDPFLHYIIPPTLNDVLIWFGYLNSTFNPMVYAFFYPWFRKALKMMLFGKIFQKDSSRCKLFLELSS
Outline: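 Benchmarks: low control DMSO, high control PEA (EC100); System: CHO RD-HGA16 cells carrying human TAAR1 plus Gα16; Detection: Fluo-8 fluorescence, 5 s baseline then 140 s kinetic read; Schedule: 17-24 h plating, Fluo-8 75 min 37 °C, 30 min RT; Read-out basis: % activation from peak over basal fluorescence ratio, DMSO-to-PEA scaled.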

activation, active:
Cc1cc(C)c([N+](=O)[O-])cc1-c1ccc(/C=N/NC(=O)c2nonc2N)o1 41%, CCCC1CCC(=NNC(=S)NCCc2ccccc2)CC1 (centres undefined) 54.9%, CN1C(=O)c2cccc3c(N)ccc(c23)C1=O 119%, COc1cccc(CNc2nc(NCc3cccs3)nc3ccsc23)c1 39%, c1ccc(-c2csc(N3CCc4ccccc4C3)n2)cc1 73%, N#Cc1ccc(OCCCN2CCC(C(O)(c3ccccc3)c3ccccc3)CC2)c(F)c1 51%, CCCc1nc2c(c(=O)c3ccccc3n2C)c(=O)n1C1CCCCCC1 46.7%, Cc1ccccc1NC(=S)NC(=O)Cc1ccc(Cl)cc1 82.3%

activation, inactive:
NS(=O)(=O)c1ccc(NC(=S)N2CCCC2)cc1 0.52%, Cc1nn2c3cc(N4CCOCC4)ccc3nc2c2ccccc12 2.7%, CN(O)C(=S)c1ccccc1 4.65%, Cc1onc(-c2ccccc2)c1C(=O)N1CCN(S(=O)(=O)c2ccccc2C(F)(F)F)CC1 0.73%, O=S(=O)(NCCc1ccccn1)c1cc(Cl)cc(Cl)c1O 3.97%, COc1ccccc1CNS(=O)(=O)c1c(C)[nH]c(C)c1C(=O)N1CCCCC1 0.59%, CC(C)CC(=O)NC(=S)NNC(=O)c1cccc([N+](=O)[O-])c1 20.7%, CC(C)OC(=O)c1cc(NC(=O)C2C3CCC(O3)C2C(=O)O)cc(C(=O)OC(C)C)c1 (centres undefined) -0.82%, Cc1ccc(Cn2c(C)c(C(=O)NCc3ccccc3C(F)(F)F)sc2=O)cc1 0.22%, COc1ccccc1Cc1c(-c2ccc(Cl)cc2)nc2c3ccccc3ccn12 0.7%, CCCCOc1ccc(CON(C(C)=O)C(C)=O)cc1Cl -2.24%, COC(=O)[C@]12C[C@H](CC(=O)NCc3cccc(C(F)(F)F)c3)C(=O)N(Cc3ccc4c(c3)OCO4)C1=C[C@H](COCc1ccccc1)O[C@@H]2C 1.6%, CC(NC(=O)CC1SC(N)=NC1=O)c1ccccc1 (centres undefined) 4.22%, COC1=CCC2([N+](=O)[O-])CN(CC(=O)O)CC1([N+](=O)[O-])C2 (centres undefined) 1.51%, COc1ccc(C2c3ccc(O)cc3Oc3ncn(CCCO)c(=N)c32)cc1OC (centres undefined) 0.73%, Cc1ccc2nc(CN(C)C(=O)[C@@H](Cc3ccccc3)NC(=O)[C@H]3O[C@@H](n4ccc(=O)[nH]c4=O)[C@H](O)[C@@H]3O)[nH]c2c1 1.15%, Cc1ccccc1N/C(SCc1ccc(Cl)cc1)=C(/C#N)C(N)=O 6.27%, Nc1nc2c(ncn2[C@@H]2O[C@H](C(=O)N[C@H](Cc3ccccc3)C(=O)NCC3CCCCC3)[C@@H](O)[C@H]2O)c(=O)[nH]1 2.45%, COc1ccc2[nH]c(=O)c(CN(Cc3nnnn3CCc3ccccc3)CC3CCCO3)cc2c1 (centres undefined) 11.8%, Brc1cnc2ccccc2c1N1CCCCC1 5.6%, O=C(NCc1ccccc1)[C@@H]1CCCN1C(=O)[C@@H](NS(=O)(=O)c1ccc(F)cc1F)C1CCCCC1 -0.54%, Cc1cccc(N2CCN(C(=O)c3cnn4c(C(F)F)cc(-c5ccccc5)nc34)CC2)c1C -0.23%, COc1ccc(C(C(=O)Nc2c(C)cccc2C)N2CCN(c3ccc(C)cc3)CC2)cc1 (centres undefined) 5.99%, O=C(Nc1nnc(COc2ccccc2)s1)Nc1ccccc1F -0.19%, CCC(C(=O)OCC(=O)Nc1c(Cl)cc(Cl)cc1Cl)c1ccccc1 (centres undefined) 8.86%, O=C(O)C1C2C=CC(O2)C1C(=O)Nc1ccccn1 (centres undefined) 2.36%, CCOc1ccccc1C(=O)N1CCC[C@@H]1C(=O)N1CCC[C@H]1C(=O)NCc1ccccc1 -0.21%, Cc1cccc(OCCNC(=S)NC(=O)c2cccnc2)c1 -0.63%, CCOc1ccc(Nc2nc(Cc3nnc(SCC(=O)NC4CCCC4)n3C)cs2)cc1 11.9%, C=C1CCC(N(O)c2cc(C)on2)C(=C)CCC2C1CC2(C)C (centres undefined) 2.74%, Cn1c(=O)c2c(nc(SCCNS(=O)(=O)c3ccccc3)n2C)n(C)c1=O 1.23%, CC1CCC2(CC1)NC(=O)N(CC(=O)c1ccc3c(c1)OCO3)C2=O (centres undefined) 1.46%, O=C(O)Cn1cnc2c(NCc3ccccc3)ncnc21 2.25%, CCC(C)NC(=O)/C=C/c1ccc(S(=O)(=O)NCc2ccco2)cc1 (centres undefined) 0.26%, CCCCNc1cccc2c1S(=O)(=O)N[C@@H](C)CO2 -1.01%, Cc1ccc(NC(=O)CN(C)C(=O)c2ccc(Cl)c(S(=O)(=O)NCc3ccco3)c2)cc1 1.71%
